Reference: ChEMBL document CHEMBL1141826, “From a phagostimulant natural product to semisynthetic antifeedants against Spodoptera littoralis larvae: chemical transformations of the neoclerodane diterpenoid scutegalin B” (J Nat Prod, 1999)

Columns and labels:
Spodoptera littoralis [1] = assay: Antifeedant activity against sixth stadium larvae of Spodoptera littoralis assessed as antifeedant index at 100 ppm after 16 hrs; type: functional
Procedure, shortened: (§1)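 Choice test: sixth-stadium larvae were starved 4 h and each placed in a Petri dish with two sucrose-treated glass-fiber disks (100 μL 0.05 M, 2.1 cm), one a control and one carrying compound at 100 ppm. Disks were reweighed, and index = [(C−T)/(C+T)]×100 from weights eaten. Negative values mean phagostimulation. 10 replications; Wilcoxon signed-ranks test, P<0.05.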

Spodoptera littoralis [2] = assay: Antifeedant activity against sixth stadium larvae of Spodoptera littoralis after 16 hrs; type: functional, organism-based
Procedure, shortened: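 No-choice feeding test: glass-fiber disks (2.1 cm) made palatable with 100 μL 0.05 M sucrose, then treated with 100 μL of test solution at 1, 10, 100 or 1000 ppm and offered to S. littoralis larvae. Ended at 16 h, when 50% of control disks were consumed. Disks were reweighed, and EC50 for 50% reduction in feeding was estimated relative to the sucrose control. 10 replications per concentration.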

Spodoptera littoralis [3] = assay: Phagostimulant activity against sixth stadium larvae of Spodoptera littoralis assessed as antifeedant index at 100 ppm after 16 hrs; type: functional; procedure, shortened: as §1

Compound | Activity (Spodoptera littoralis [1]) [%] | EC50 (Spodoptera littoralis [2]) [ppm] | Activity (Spodoptera littoralis [3]) [%]
C/C=C(\C)C(=O)O[C@H]1O[C@@H]2C[C@@H]3[C@@](C)(CC[C@H](CO)CCO)[C@H](C)[C@@H](OC(C)=O)[C@H](OC(C)=O)[C@]13[C@@]1(CO1)C2 | 18.8 |  | 
CC(=O)OC1O[C@@H]2C[C@@H]3[C@@](C)([C@@H]4C[C@H]5C=CO[C@H]5O4)[C@H](C)C[C@H](OC(C)=O)[C@]13[C@@]1(CO1)C2 (some centres not stated) [JODRELLIN A] | 92 |  | 
C/C=C(\C)C(=O)O[C@H]1O[C@@H]2C[C@@H]3[C@@](C)(CC[C@H]4CCOC4=O)[C@H](C)[C@@H](O)[C@H](OC(C)=O)[C@]13[C@@]1(CO1)C2 | 29.3 | > 1000 | 
CO[C@H]1O[C@@H]2C[C@@H]3[C@@](C)(CC[C@H]4CCOC4=O)[C@H](C)[C@@H](OC(C)=O)[C@H](OC(C)=O)[C@]13[C@@]1(CO1)C2 |  |  | -29.5
CC(=O)O[C@H]1C[C@@H](C)[C@](C)([C@@H]2C[C@H]3C=CO[C@H]3O2)[C@H]2C[C@@H]3C[C@]4(CO4)[C@]12C(OC(=O)C(C)C)O3 (some centres not stated) [JODRELLIN B] | 100 |  | 
C/C=C(\C)C(=O)O[C@H]1O[C@@H]2C[C@@H]3[C@@](C)(CC[C@H]4CCOC4=O)[C@H](C)[C@@H](OC(C)=O)[C@H](O)[C@]13[C@@]1(CO1)C2 | 18.6 | > 1000 | 
C/C=C(\C)C(=O)O[C@H]1C[C@H](C)[C@](C)([C@@H](O)CC2=CC(=O)OC2)[C@H]2CCC[C@]3(CO3)[C@]12COC(C)=O [SCUTALPIN C] | 96.8 | < 1 | 
C/C=C(\C)C(=O)O[C@H]1O[C@@H]2C[C@@H]3[C@@](C)(CC[C@H]4CCO[C@H]4O)[C@H](C)[C@@H](O)[C@H](OC(C)=O)[C@]13[C@@]1(CO1)C2 [SCUTEGALIN B] |  | 870 | -27
CC(=O)O[C@@H]1[C@@H](C)[C@](C)(CC[C@H]2CCOC2=O)[C@H]2C[C@@H]3C[C@]4(CO4)[C@]2([C@@H](O)O3)[C@H]1OC(C)=O | 34 | > 1000 | 
C/C=C(\C)C(=O)O[C@H]1O[C@@H]2C[C@@H]3[C@@](C)(CC[C@@H](CCOC(C)=O)COC(C)=O)[C@H](C)[C@@H](OC(C)=O)[C@H](OC(C)=O)[C@]13[C@@]1(CO1)C2 |  |  | -0.4
CC(=O)O[C@@H]1[C@@H](C)[C@](C)(CC[C@H]2CCOC2=O)[C@H]2C[C@@H]3C[C@]4(CO4)[C@]2([C@@H](OC(=O)C(C)C)O3)[C@H]1O | 37.5 | > 1000 | 
CC(=O)O[C@@H]1[C@@H](C)[C@](C)(CC[C@H]2CCOC2=O)[C@H]2C[C@@H]3C[C@]4(CO4)[C@]2([C@@H](O)O3)[C@H]1O | 67 | 51 | 
CC(=O)OCC[C@H](CC[C@@]1(C)[C@H](C)[C@@H](OC(C)=O)[C@H](OC(C)=O)[C@]23[C@@H]1C[C@H](C[C@]21CO1)O[C@@H]3O)COC(C)=O |  |  | -38.8
CC(=O)O[C@@H]1[C@@H](C)[C@](C)(CC[C@H]2CCOC2=O)[C@H]2C[C@@H](OC(=O)C(C)C)C[C@]3(CO3)[C@]2(C=O)[C@H]1OC(C)=O |  |  | -10
CC(=O)O[C@H]1C(=O)[C@@H](C)[C@](C)(CC[C@H]2CCOC2=O)[C@H]2C[C@@H]3C[C@]4(CO4)[C@@]21C(=O)O3 | 44.1 | > 1000 | 
CC(=O)OCC[C@H](CC[C@@]1(C)[C@H](C)[C@@H](OC(C)=O)[C@H](OC(C)=O)[C@]23C(=O)O[C@H](C[C@H]12)C[C@]31CO1)COC(C)=O |  |  | -27.4
C/C=C(\C)C(=O)O[C@H]1O[C@@H]2C[C@@H]3[C@@](C)(CC[C@H]4CCOC4=O)[C@H](C)C(=O)[C@H](OC(C)=O)[C@]13[C@@]1(CO1)C2 | 36.5 | 350 | 
CC(=O)O[C@@H]1C[C@@H]2[C@@](C)(CC[C@H]3CCOC3=O)[C@H](C)[C@@H](OC(C)=O)[C@H](OC(C)=O)[C@@]2(C=O)[C@@]2(CO2)C1 | 17.2 |  | 
